Experiment [1] has as its system CV-1. Nature of the experiment: Selectivity ratio of maximum activation of human ERbeta expressed in CV1 cells to maximum activation of human ERalpha expressed in CV1 cells. In kind it is cell-based. In outline:
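CV-1 cells held in phenol red-free DMEM with 5% stripped FBS for 3 days, seeded at 1.5 × 10⁵ cells/well. Next day they were co-transfected for 6 h with 30 ng hERα or hERβ plus 100 ng ERE-luciferase, with a β-galactosidase vector for normalization. Treated 24 h, then luciferase read, β-gal absorbance at 410 nm. Each subtype's activation expressed relative to maximum with 20 nM E2; at least three experiments.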

Experiment [2] relates to MCF7. Nature of the experiment: Growth inhibition in human MCF7 cells at 5 to 100 uM after 4 days by MTT assay. In kind it is functional, cell-based. An outline of the steps: (§1)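 MCF-7 cells kept in DMEM with 10% FBS, then held 3 days in phenol red-free DMEM with 5% charcoal-dextran stripped FBS. Seeded at 1.5 × 10³ cells/well for 24 h, then treated with samples for 4 days; 0.1 nM E2 and 100 nM ICI served as controls. MTT (5 mg/mL in PBS) was added for 2 h, formazan dissolved in DMSO and absorbance read. Three independent experiments, mean ± SD, Dunnett test.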

Experiment [3] concerns MCF7. The experiment can be described thus: Stimulation of growth in human MCF7 cells at 5 to 20 uM after 4 days by MTT assay. It counts as functional, cell-based. An outline of the steps: as §1
In general terms: Tetrazolium assays rely on reduction of a dye to a coloured formazan, in cell work by metabolically active cells.

The test system of experiment [4] is MCF7. The experiment can be described thus: Growth inhibition in human MCF7 cells at 50 to 100 uM after 4 days by MTT assay. It counts as functional, cell-based. An outline of the steps: as §1
For experiment [5], the species on record is Homo sapiens. The experiment can be described thus: Selectivity ratio of maximum inhibition of recombinant human ERbeta to maximum inhibition of recombinant human ERalpha by competitive binding assay. An outline of the steps: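 Competitive binding with [³H]-E2 (1 nM) for ERα and ERβ. Bound and free ligand separated by centrifugation at 12,000 × g for 2 min; supernatant radioactivity counted by liquid scintillation. Bound [³H]-E2 expressed relative to maximum receptor-bound ligand (10⁻⁷ M E2), versus 0.1% DMSO control; at least three separate experiments.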

Experiment [6] relates to MCF7. Nature of the experiment: Growth inhibition in human MCF7 cells at 20 to 100 uM after 4 days by MTT assay. In kind it is functional, cell-based. An outline of the steps:
as §1

Experiment [7] concerns MCF7. Nature of the experiment: Stimulation of growth in human MCF7 cells at 0.1 to 20 uM after 4 days by MTT assay. In kind it is functional, cell-based. An outline of the steps:
as §1

SMILES strings stand for the structures. Calls of active or inactive are those of the source. The calls are words filed in the database; no cut-off is given here.

As for `O=c1c(-c2ccc(O)cc2)c[nH]c2cc(O)ccc12`, the Selectivity ratio in experiment [1] was 1.3.
As to `O=c1c(-c2ccc(O)cc2)cn(Cc2ccccc2)c2cc(O)ccc12`, the Selectivity ratio in experiment [1] was found to be 1. Besides, the “growth inhibition (GI)” value in experiment [2] was “Active”.
Take `Cn1cc(-c2ccc(O)cc2)c(=O)c2ccc(O)cc21`: the Selectivity ratio in experiment [1] is 6.4.
Take `CCn1cc(-c2ccc(O)cc2)c(=O)c2ccc(O)cc21`: the Selectivity ratio in experiment [1] was 2.9. For the same compound, in experiment [3], the result was Active. In experiment [4], the “growth inhibition (GI)” value was “Active”.
Take `CCn1cc(-c2ccc(O)cc2)c(=O)c2c(O)cc(O)cc21`: the Selectivity ratio in experiment [5] was determined as 1.6; in experiment [1], 0.8. Moreover, the outcome in experiment [3] was Active. The “growth inhibition (GI)” value in experiment [4] is “Active”.
Take `O=c1c(-c2ccc(O)cc2)c[nH]c2cc(O)cc(O)c12`: the Selectivity ratio was found to be 12 in experiment [5] and 2.9 in experiment [1]. For the same compound, in experiment [3], the outcome was Active. In experiment [4], the “growth inhibition (GI)” value was “Active”.
On to `O=c1c(-c2ccc(O)cc2)coc2cc(O)cc(O)c12`, for which the “growth inhibition (GI)” value in experiment [6] is “Active”. In experiment [7], the result was Active.
`CC(C)CCn1cc(-c2ccc(O)cc2)c(=O)c2ccc(O)cc21`: the Selectivity ratio in experiment [1] came to 3.4. For the same compound, in experiment [2], the “growth inhibition (GI)” value was “Active”.
For the compound `CCCn1cc(-c2ccc(O)cc2)c(=O)c2c(O)cc(O)cc21`, the Selectivity ratio amounted to 1.4 in experiment [5] and 0.3 in experiment [1]. Further, the “growth inhibition (GI)” value in experiment [2] is “Active”.
With `CCCn1cc(-c2ccc(O)cc2)c(=O)c2ccc(O)cc21`, the Selectivity ratio in experiment [1] turned out to be 1.6. Further, the outcome in experiment [3] was Active. Besides, in experiment [4], the “growth inhibition (GI)” value was “Active”.
For the compound `Cn1cc(-c2ccc(O)cc2)c(=O)c2c(O)cc(O)cc21`, the Selectivity ratio was 2.6 in experiment [5] and 1.3 in experiment [1]. Moreover, the outcome in experiment [3] was Active. Moreover, the “growth inhibition (GI)” value in experiment [4] is “Active”.
As to `CCCn1cc(-c2ccc(O)cc2)c(=O)c2ccccc21`, the Selectivity ratio in experiment [1] stood at 0.5. Also, in experiment [3], the outcome was Active. The “growth inhibition (GI)” value in experiment [4] is “Active”.

These data come from ChEMBL document CHEMBL3351677, “Design and synthesis of azaisoflavone analogs as phytoestrogen mimetics” (Eur J Med Chem, 2014).
